Data on seven compounds can be found in article PMC8320611 (Current Research in Toxicology, 2020).

Structures are written as SMILES.

The test system of series [1] is human myelocytic HL-60 leukemia cancer cells. As to conditions: HL-60, incubation with 0.5–40 μM; ref Park et al., 2008; cited from earlier work.
Series [2] concerns HepG2 cells. As to the kind of experiment: Resazurin reduction assay. As to conditions: HepG2, 1 h or 24 h incubation, 0–100 μM, vs negative control 1% DMSO. Type of series: cell-based, human. An outline of the steps:
(§1)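 Cells were seeded at 180,000 per well (HepG2 in RPMI 1640, HT29 in DMEM; 5% FCS, 37 °C, 5% CO2). After 24 h they were exposed to 0.1, 1, 10 or 100 μM test compound for 1 h or 24 h, using DMSO stocks diluted 1:100, in triplicate. Controls were 0.1% SDS and 1% DMSO. Cells were washed and given resazurin for 1 h; fluorescence was read at 544/590 nm. Blank-subtracted values are % of DMSO control, mean ± SD of three experiments.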

Series [3] has as its system HT29 cells. As to the kind of experiment: Resazurin reduction assay. Type of series: cell-based, human. As to conditions: HT29, 1 h or 24 h incubation, 0–100 μM, vs negative control 1% DMSO. The gist of the method:
as §1

Series [4] has as its system HT29 cells. As to the kind of experiment: Comet assay. Type of series: cell-based, human. The conditions noted are these: for Total DNA strand breaks with FPG treatment (%-TI): HT29, 24 h, 10 or 100 μM, FPG treated, two independent experiments; for Background DNA-strand breaks (tail intensity): HT29, 24 h incubation, 10–100 μM, without FPG. An outline of the steps:
(§2)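 Cells at 80–90% confluence, viability >80% by trypan blue (HepG2 in RPMI 1640, HT29 in DMEM; 5% FCS) were exposed 24 h to 10 or 100 μM test compound from DMSO stock diluted 1:1000. Controls were 0.1% DMSO and 10 J/m2 UVC. Slides were lysed overnight at 4 °C, then treated with FPG or buffer. Unwinding was pH 13.5, 20 min; electrophoresis 20 min, 25 V. Mean tail intensity was scored on 2 × 50 cells/slide. Without FPG: three independent experiments; with FPG: two, in duplicate.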

The conditions of series [5]: in vitro studies; ref Prasad, 2000; cited from earlier work.
For series [6], the system named is human ovary carcinoma cell line ES-2. The conditions noted are these: ES-2, 48 h incubation, at 1 mM; ref Liu et al., 2017; cited from earlier work.
The conditions of series [7]: ref Hu et al., 2007; cited from earlier work.
The subject of series [8] is HepG2 cells. As to the kind of experiment: Comet assay. As to conditions: for Total DNA strand breaks with FPG treatment (%-TI): HepG2, 24 h, 10 or 100 μM, FPG treated, two independent experiments; for Background DNA-strand breaks (tail intensity): HepG2, 24 h incubation, 10–100 μM, without FPG. In kind it is cell-based, human. The gist of the method:
as §2

The test system of series [9] is HT29 clone 19A human colon tumor cells. As to conditions: ref Pool-Zobel et al., 2000, cited from earlier work; for DNA strand breaks (comet assay): 15 min incubation, 100 μM END and ENL.
The test system of series [10] is microbiota from human faeces. As to conditions: incubation with microbiota from human faeces for 24 h; ref Heinonen et al., 2001; cited from earlier work.
In series [11] the test system is extracellular vascular endothelial growth factor (VEGF). The conditions noted are these: in vivo, mice with established human breast cancer; ref Dabrosin et al., 2002; cited from earlier work.
For series [12] the following is noted: stated in the introduction, no reference given; cited from earlier work.

`COc1cc([C@H]2OC[C@H]3[C@@H]2CO[C@@H]3c2cc(OC)c(O)c(OC)c2)cc(OC)c1O` [Syr, 4,4′-(1S,3aR,4S,6aR)-Tetrahydro-1H,3H-furo[3,4-c]furan-1,4-diylbis(2,6-dimethoxy-phenol)]: the “Cell vitality (MTT assay)” value in series [1] is “significant concentration-dependent decrease”. The Relative vitality entry in series [2] and in [3] was “no significant reductions” in each case.
Regarding `OC[C@H](Cc1cccc(O)c1)[C@H](CO)Cc1cccc(O)c1` [END, (2R,3R)-2,3-bis[(3-hydroxyphenyl)methyl]butane-1,4-diol], in series [4], the “Total DNA strand breaks with FPG treatment (%-TI)” value (from here on “Total DNA strand breaks … (%-TI)”) is recorded as “No modulation” and the “Background DNA-strand breaks (tail intensity)” value (“Background DNA-strand breaks” for short) is recorded as “No significant modulation”. For the same compound, the “Levels of reactive oxygen species (antioxidant effect)” value (“Levels of reactive oxygen species” for short) in [5] was “reduce the levels of reactive oxygen species”. The Vitality entry in series [6] is recorded as “significant decrease in vitality”. In series [7], the “Protection against DNA damage and lipid peroxidation” value (“Protection” below) was “protect against DNA damage and lipid peroxidation”. In addition, in series [2], the Relative vitality entry was “no significant reductions”. Besides, the Relative vitality result in series [3] was “no significant reductions”. In series [8], the “Total DNA strand breaks … (%-TI)” value is “No modulation” and the “Background DNA-strand breaks” value is “No significant modulation”. In addition, in [9], the “DNA strand breaks (comet assay)” value is given as “no differences to the negative control” and the “Oxidised pyrimidine DNA bases” value is on record as “reduced”.
Turning to `O=c1c(-c2ccc(O)cc2)coc2cc(O)cc(O)c12` [genistein, reference compound], in [9], the “DNA strand breaks (comet assay)” value is given as “induced highly significant”.
Consider `COc1cc([C@H]2OC[C@H]3[C@@H]2CO[C@@H]3c2ccc(O[C@@H]3O[C@H](CO)[C@@H](O)[C@H](O)[C@H]3O)c(OC)c2)ccc1O[C@@H]1O[C@H](CO)[C@@H](O)[C@H](O)[C@H]1O` [Pin-DG, pinoresinol diglycoside], for which, in [10], the “Conversion into END and ENL” value is 55%.
Take `O=C1OC[C@H](Cc2cccc(O)c2)[C@H]1Cc1cccc(O)c1` [ENL, (3R,4R)-3,4-bis[(3-hydroxyphenyl)methyl]oxolan-2-one]: in [4], the “Total DNA strand breaks … (%-TI)” value is listed as “no significant modulation” and the “Background DNA-strand breaks” value is “No significant modulation”. For the same compound, the “Levels of reactive oxygen species” value in [5] is given as “reduce the levels of reactive oxygen species”. For the same compound, the Vitality result in series [6] is “significant decrease in vitality”. Besides, the “Protection” value in series [7] was “protect against DNA damage and lipid peroxidation”. In addition, the Relative vitality entry in series [2] is “no significant reductions”. Moreover, the “Extracellular VEGF” value in series [11] was “suppressed”. Moreover, the Relative vitality entry in [3] was “no significant reductions”. Moreover, in series [8], the “Total DNA strand breaks … (%-TI)” value is listed as “no significant modulation” and the “Background DNA-strand breaks” value is listed as “No significant modulation”. Besides, in series [9], the “DNA strand breaks (comet assay)” value is recorded as “no differences to the negative control”, the “Oxidised pyrimidine DNA bases” value is on record as “reduced” and the “Oxidized purine DNA bases” value was “had such an impact”.
In the case of `COc1cc(C[C@@H](CO)[C@H](CO)Cc2ccc(O)c(OC)c2)ccc1O` [Seco, secoisolariciresinol], the “Levels of reactive oxygen species” value in series [5] is reported as “reduce the levels of reactive oxygen species”. The “Protection” value in series [7] is “protect against DNA damage and lipid peroxidation”. The “Conversion into END and ENL” value in [10] was 72%.
With `COc1cc(C[C@@H](CO[C@@H]2O[C@H](CO)[C@@H](O)[C@H](O)[C@H]2O)[C@H](CO[C@@H]2O[C@H](CO)[C@@H](O)[C@H](O)[C@H]2O)Cc2ccc(O)c(OC)c2)ccc1O` [Seco-DG, seco-diglycoside], the Solubility in water result in [12] was “highly soluble”.
